Measurements from ChEMBL document CHEMBL3352195, “14,15-Epoxyeicosa-5,8,11-trienoic Acid (14,15-EET) surrogates: carboxylate modifications” (J Med Chem, 2014).

Columns and labels:
[1] = Vasorelaxant activity in bovine coronary artery assessed as reduction of U46619-induced contraction at 10 uM; format: functional, Bos taurus; design: scale not given: the % may be the effect or the level left
Summary of the method: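 Precontracted bovine coronary artery rings were exposed to test agent at 10 μM. Relaxation is expressed as a percentage relative to a 14,15-EET control run in the same preparation. Bioassay determinations n = 3−5.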

[2] = Vasorelaxant activity in bovine coronary artery assessed as reduction of U46619-induced contraction; format: functional, tissue-based, Bos taurus
Summary of the method: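 Bovine coronary artery rings, precontracted, exposed to compound to obtain a concentration–response for relaxation. The value is the EC50 for vasorelaxation. Bioassay determinations n = 3−5.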

[3] = molecular target: T1, Bifunctional epoxide hydrolase 2 (Homo sapiens, UniProt P34913); experiment: Inhibition of recombinant human sEH using CMNPC substrate by fluoresecent-based assay
T1 sequence (P34913 whole entry): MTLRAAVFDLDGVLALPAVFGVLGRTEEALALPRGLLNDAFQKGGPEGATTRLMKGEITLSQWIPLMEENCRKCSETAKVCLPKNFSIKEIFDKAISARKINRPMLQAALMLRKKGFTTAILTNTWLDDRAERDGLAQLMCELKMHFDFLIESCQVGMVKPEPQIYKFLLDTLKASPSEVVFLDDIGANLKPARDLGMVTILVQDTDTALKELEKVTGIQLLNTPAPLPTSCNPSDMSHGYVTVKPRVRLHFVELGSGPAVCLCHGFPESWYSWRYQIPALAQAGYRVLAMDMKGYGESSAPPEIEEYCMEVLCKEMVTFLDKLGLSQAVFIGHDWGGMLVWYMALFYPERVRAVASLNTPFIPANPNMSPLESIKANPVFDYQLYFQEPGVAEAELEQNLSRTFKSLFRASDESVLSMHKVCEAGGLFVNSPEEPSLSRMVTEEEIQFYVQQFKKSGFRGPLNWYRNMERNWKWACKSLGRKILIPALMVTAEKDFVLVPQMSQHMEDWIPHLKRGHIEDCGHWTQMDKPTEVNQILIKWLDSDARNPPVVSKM

EC50 [2] [nM]	IC50 [3] [nM]	Structure (SMILES)	Activity [1] [%]
1500	> 500	CCCCNC(=O)C(=O)NCCCC/C=C\CCCCCCC(=O)OCCOCCOCCO	104
340		CCCCCNC(=O)NCCCC/C=C\CCCCCCC1=NOS(=O)N1 (stereo not drawn)	109
5000		CCCCCNC(=O)NCCCC/C=C\CCCCCS(=O)(=O)c1ccccc1O	
3300		CCCCCNC(=O)NCCCC/C=C\CCCCCCc1noc(=S)[nH]1	93
> 10000		CCCCCNC(=O)NCCCC/C=C\CCCCCSc1ccccc1O	
	> 500	CCCCCCC(=O)N(CCCCCOc1cccc2sc(NC(C)=O)nc12)C(C)C	96
2400	> 500	CCCCNC(=O)C(=O)NCCCCCOc1cccc2sc(NC(C)=O)nc12	96
6000		CCCCCNC(=O)NCCCC/C=C\CCCCCCC(=O)NS(=O)(=O)c1ccccc1	73
1100		CCCCCNC(=O)NCCCC/C=C\CCCCCCCc1nnn[nH]1	110
320	> 500	CCCCCCC(=O)N(CCCC/C=C\CCCCCCC1=NOS(=O)N1)C(C)C (stereo not drawn)	109
180		CCCCCNC(=O)NCCCC/C=C\CCCCCCc1nnn[nH]1	119
1000	> 500	CCCCCCC(=O)N(CCCC/C=C\CCCCCCc1nnn[nH]1)C(C)C	74
3700		CCCCCNC(=O)NCCCC/C=C\CCCCCSc1nnn[nH]1	
5100		CCCCCNC(=O)NCCCC/C=C\CCCCCCC(=O)OCCOCCOCCO	72
		CCCCCNC(=O)NCCCC/C=C\CCCCOCC(=O)O	49
2200		CCCCCC1OC1C/C=C\C/C=C\C/C=C\CCCC(=O)O (stereo not drawn)	85
1700	> 500	CCCCNC(=O)C(=O)NCCCC/C=C\CCCCCCc1nnn[nH]1	96

EC50 [2] [nM]	IC50 [3] [nM]	Structure (SMILES)	Activity [1] [%]
> 10000		CCCCCNC(=O)NCCCC/C=C\CCCCCC1SC(=O)NC1=O (stereo not drawn)	
7600		CCCCCNC(=O)NCCCC/C=C\CCCCCCS(=O)(=O)[O-].[Na+]	63
2750	> 500	CCCCCN(C)C(=O)N(C)CCCC/C=C\CCCCCCC(=O)NCC(=O)O	92
3100		CCCCCNC(=O)NCCCC/C=C\CCCCCS(=O)(=O)c1ncn[nH]1	
900	> 500	CCCCCNC(=O)NCCCCCOc1cccc2sc(NC(C)=O)nc12	73
360	> 500	CCCCNC(=O)C(=O)NCCCC/C=C\CCCCCCc1noc(=S)[nH]1	116
3300		CCCCCNC(=O)NCCCC/C=C\CCOc1cccc2sc(NC(C)=O)nc12	
1100		CCCCCNC(=O)NCCCC/C=C\CCCCCCc1noc(=O)[nH]1	89
3400		CCCCCNC(=O)NCCCC/C=C\CCCCCNS(=O)(=O)c1ccccc1	
3500		CCCCCNC(=O)NCCCC/C=C\CCCCC[S+]([O-])c1ncn[nH]1 (stereo not drawn)	
2900	> 500	CCCCCCC(=O)N(CCCC/C=C\CCCCCCC(=O)OCCOCCOCCO)C(C)C	86
2400		CCCCCNC(=O)NCCCC/C=C\CCCCCCc1nsc(=O)[nH]1	54
1900	> 500	CCCCCCC(=O)N(CCCC/C=C\CCCCCCC(=O)NCC(=O)O)C(C)C	95
1600		CCCCCNC(=O)NCCCC/C=C\CCCCCCC(=O)N[C@@H](CC(=O)[O-])C(=O)[O-].[Na+].[Na+]	91
9800		CCCCCNC(=O)NCCCC/C=C\CCCCCSc1ncn[nH]1	
6700		CCCCCNC(=O)NCCCC/C=C\CCCCCCC(=O)NS(C)(=O)=O	61

Structure (SMILES)	EC50 [2] [nM]	IC50 [3] [nM]	Activity [1] [%]
CCCCCNC(=O)NCCCC/C=C\CCCCCCP(=O)([O-])[O-].[Na+].[Na+]	> 10000		71
